In brackets after ≈: the same amount, converted by molar mass.
Columns and labels:
[1] = Lipophilicity, log D of the compound; assay type: physicochemical; details: octanol/water
[2] = Volume of distribution at steady state in dog at 0.5 mg/kg, iv and 3 mg/kg, po; assay type: ADME, organism-based, Canis lupus familiaris; details: in vivo, read-out: Vdss
In short: (§1)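 In dogs, the IV dose was 0.5 mg/kg in solution in 10% EtOH/20% PEG400/70% PBS. The oral dose was 3 mg/kg in methylcellulose in water.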

[3] = Fraction unbound in human liver microsomes; assay type: ADME, Microsome
[4] = Volume of distribution at steady state in rat at 1 mg/kg, iv and 1 mg/kg, po; assay type: ADME, organism-based; details: in vivo, read-out: Vdss
In short: (§2)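 Rats received 1 mg/kg IV as a solution in 10% EtOH/20% PEG400/70% PBS. A separate group received 1 mg/kg orally in methylcellulose in water.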

[5] = Apparent permeability of the compound across basolateral to apical side in human Caco2 cells; assay type: ADME, cell-based; details: Caco-2
[6] = Fraction unbound in dog liver microsomes; assay type: ADME, Canis lupus familiaris, Microsome
[7] = Intrinsic clearance in dog microsomes; assay type: ADME, Canis lupus familiaris, Microsome
[8] = Apparent permeability of the compound across apical to basolateral side in human Caco2 cells; assay type: ADME, cell-based; details: Caco-2
[9] = Clearance in rat at 1 mg/kg, iv and 1 mg/kg, po; assay type: ADME, organism-based; details: in vivo; in short: as §2
Cytochrome P450 2D6 = Cytochrome P450 2D6 (Homo sapiens, UniProt P10635); experiment: Inhibition of CYP2D6; assay type: ADME
[10] = Fraction unbound in rat liver microsomes; assay type: ADME, Microsome
[11] = Percentage unbound in dog plasma; assay type: ADME, cell-free, Canis lupus familiaris
Protein smoothened = Protein smoothened (Mus musculus, UniProt P56726); experiment: Inhibition of Smo in mouse C3H10T1/2 cells using human recombinant SHH assessed as effect on SMO/SHH transient transcriptional activation after 20 hrs by Gli-luciferase reporter assay; assay type: cell-based, C3H 10T1/2
[12] = Oral bioavailability in rat at 1 mg/kg; assay type: ADME, organism-based; details: in vivo; in short: as §2
Salmonella typhimurium = experiment: Induction of genotoxicity in Salmonella typhimurium by Ames test; assay type: toxicity, organism-based; details: salmonella enterica subsp. enterica serovar typhimurium
Cytochrome P450 2C8 = biological target: T1, Cytochrome P450 2C8 (Homo sapiens, UniProt P10632); experiment: Inhibition of CYP2C8; assay type: ADME
T1 sequence (P10632 whole entry): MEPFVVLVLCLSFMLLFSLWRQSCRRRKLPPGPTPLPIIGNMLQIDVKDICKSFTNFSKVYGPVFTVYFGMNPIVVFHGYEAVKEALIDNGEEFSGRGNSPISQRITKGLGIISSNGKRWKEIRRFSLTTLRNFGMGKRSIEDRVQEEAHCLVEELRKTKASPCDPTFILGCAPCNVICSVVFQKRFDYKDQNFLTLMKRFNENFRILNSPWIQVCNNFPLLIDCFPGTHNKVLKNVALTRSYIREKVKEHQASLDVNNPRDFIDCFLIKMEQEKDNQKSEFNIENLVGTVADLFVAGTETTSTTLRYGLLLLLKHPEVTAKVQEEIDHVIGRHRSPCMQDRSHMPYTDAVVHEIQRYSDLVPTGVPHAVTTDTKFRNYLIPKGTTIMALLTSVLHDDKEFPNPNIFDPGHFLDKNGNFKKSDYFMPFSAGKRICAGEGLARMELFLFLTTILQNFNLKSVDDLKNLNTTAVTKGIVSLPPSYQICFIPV

Cytochrome P450 2C19 = Cytochrome P450 2C19 (Homo sapiens, UniProt P33261); experiment: Inhibition of CYP2C19; assay type: ADME
[13] = Half life in rat at 1 mg/kg, iv and 1 mg/kg, po; assay type: ADME, organism-based; details: in vivo; in short: as §2
Cytochrome P450 2C9 = Cytochrome P450 2C9 (Homo sapiens, UniProt P11712); experiment: Inhibition of CYP2C9; assay type: ADME
[14] = Dissociation constant, pKa of the compound; assay type: physicochemical
Cytochrome P450 3A4 = Cytochrome P450 3A4 (Homo sapiens, UniProt P08684); experiment: Inhibition of CYP3A4; assay type: ADME
Cytochrome P450 1A2 = biological target: T2, Cytochrome P450 1A2 (Homo sapiens, UniProt P05177); experiment: Inhibition of CYP1A2; assay type: ADME
T2 sequence (P05177 whole entry): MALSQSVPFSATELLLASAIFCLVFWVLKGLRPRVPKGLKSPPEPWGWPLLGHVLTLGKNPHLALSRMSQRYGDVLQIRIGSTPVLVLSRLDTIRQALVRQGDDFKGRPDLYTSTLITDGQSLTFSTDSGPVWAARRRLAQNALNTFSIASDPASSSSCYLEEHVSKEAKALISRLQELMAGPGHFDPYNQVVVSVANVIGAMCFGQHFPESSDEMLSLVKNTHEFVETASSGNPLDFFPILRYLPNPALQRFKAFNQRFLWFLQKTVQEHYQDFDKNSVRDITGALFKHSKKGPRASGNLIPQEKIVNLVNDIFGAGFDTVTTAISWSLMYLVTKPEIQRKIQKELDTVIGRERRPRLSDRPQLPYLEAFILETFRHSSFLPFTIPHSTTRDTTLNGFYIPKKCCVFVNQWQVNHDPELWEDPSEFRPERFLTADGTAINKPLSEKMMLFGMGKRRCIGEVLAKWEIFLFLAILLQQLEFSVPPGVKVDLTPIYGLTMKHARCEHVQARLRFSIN

[15] = Percentage unbound in human plasma; assay type: ADME, cell-free
[16] = Half life in dog at 0.5 mg/kg, iv and 3 mg/kg, po; assay type: ADME, organism-based, Canis lupus familiaris; details: in vivo; in short: as §1
[17] = Percentage unbound in rat plasma; assay type: ADME, cell-free
[18] = Oral bioavailability in dog at 3 mg/kg; assay type: ADME, organism-based, Canis lupus familiaris; details: in vivo; in short: as §1
[19] = Intrinsic clearance in rat microsomes; assay type: ADME, Microsome
[20] = Induction of genotoxicity in micronucleus by micronucleus test
[21] = Intrinsic clearance in human microsomes; assay type: ADME, Microsome
[22] = Clearance in dog at 0.5 mg/kg, iv and 3 mg/kg, po; assay type: ADME, organism-based, Canis lupus familiaris; details: in vivo; in short: as §1
[23] = Aqueous solubility of the compound; assay type: physicochemical; details: buffer
[24] = Chemical solubility of the compound in PBS at pH 6.5; assay type: physicochemical
[25] = Chemical solubility of the compound in SGN at pH 1.2; assay type: physicochemical
[26] = biological target: Protein smoothened (Mus musculus) (UniProt P56726); experiment: Potency ratio, ratio of IC50 for compound to IC50 for compound 1 in mouse C3H10T1/2 cells by SMO/SHH transient transcriptional activation based Gli-luciferase reporter assay; assay type: cell-based; details: C3H 10T1/2
[27] = Plasma clearance in rat at 2 mg/kg, iv dosed in 20% PEG400/80% H2O; assay type: ADME, organism-based; parameters: dose 2 mg/kg, route intravenous
In short: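 Single IV dose of 2 mg/kg formulated in 20% PEG400/80% H2O. Plasma clearance was determined.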

[28] = Free intrinsic clearance in human microsomes; assay type: ADME, Microsome
[29] = Oral bioavailability in dog at 5 mg/kg; assay type: ADME, organism-based, Canis lupus familiaris; details: in vivo
[30] = Plasma clearance in dog; assay type: ADME, organism-based, Canis lupus familiaris
[31] = Fraction absorbed in dog at 5 mg/kg, po; assay type: ADME, organism-based, Canis lupus familiaris; parameters: dose 5 mg/kg, route oral; details: in vivo
[32] = Drug excretion in rat urine at 2 mg/kg, iv; assay type: ADME, organism-based; parameters: dose 2 mg/kg, route intravenous; details: read-out: Drug excretion
[33] = Drug excretion in rat bile at 2 mg/kg, iv; assay type: ADME, organism-based; parameters: dose 2 mg/kg, route intravenous; details: read-out: Drug excretion
[34] = Oral bioavailability in rat at 5 mg/kg dosed in 0.5% methylcellulose in water; assay type: ADME, organism-based; details: in vivo
In short: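 Oral dosing at 5 mg/kg, formulated in 0.5% methylcellulose in water.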

Protein smoothened (Mus musculus), sequence (P56726 whole entry): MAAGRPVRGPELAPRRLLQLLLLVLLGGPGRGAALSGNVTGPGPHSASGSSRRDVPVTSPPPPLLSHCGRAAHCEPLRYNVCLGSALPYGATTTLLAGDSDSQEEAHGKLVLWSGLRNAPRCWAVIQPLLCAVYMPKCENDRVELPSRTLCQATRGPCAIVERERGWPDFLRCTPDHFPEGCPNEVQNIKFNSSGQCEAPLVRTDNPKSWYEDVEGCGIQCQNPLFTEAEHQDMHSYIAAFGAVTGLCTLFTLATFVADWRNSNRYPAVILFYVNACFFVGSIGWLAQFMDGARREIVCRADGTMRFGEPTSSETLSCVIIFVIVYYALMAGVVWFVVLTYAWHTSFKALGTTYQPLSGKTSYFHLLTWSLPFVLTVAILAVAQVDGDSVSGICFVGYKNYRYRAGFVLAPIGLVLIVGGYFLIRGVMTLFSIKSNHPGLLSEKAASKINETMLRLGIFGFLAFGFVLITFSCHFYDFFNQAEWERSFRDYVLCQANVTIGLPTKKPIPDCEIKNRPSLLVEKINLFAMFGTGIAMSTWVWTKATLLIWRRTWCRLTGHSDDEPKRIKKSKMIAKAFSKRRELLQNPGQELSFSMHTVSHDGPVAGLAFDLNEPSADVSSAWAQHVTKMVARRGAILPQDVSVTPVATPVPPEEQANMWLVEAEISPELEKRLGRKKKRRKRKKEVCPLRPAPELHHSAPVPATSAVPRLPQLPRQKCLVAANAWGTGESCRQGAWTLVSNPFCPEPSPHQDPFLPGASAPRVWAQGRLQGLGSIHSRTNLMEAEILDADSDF
Protein smoothened, sequence (P56726 whole entry): as above
Cytochrome P450 2C9, sequence (P11712 whole entry): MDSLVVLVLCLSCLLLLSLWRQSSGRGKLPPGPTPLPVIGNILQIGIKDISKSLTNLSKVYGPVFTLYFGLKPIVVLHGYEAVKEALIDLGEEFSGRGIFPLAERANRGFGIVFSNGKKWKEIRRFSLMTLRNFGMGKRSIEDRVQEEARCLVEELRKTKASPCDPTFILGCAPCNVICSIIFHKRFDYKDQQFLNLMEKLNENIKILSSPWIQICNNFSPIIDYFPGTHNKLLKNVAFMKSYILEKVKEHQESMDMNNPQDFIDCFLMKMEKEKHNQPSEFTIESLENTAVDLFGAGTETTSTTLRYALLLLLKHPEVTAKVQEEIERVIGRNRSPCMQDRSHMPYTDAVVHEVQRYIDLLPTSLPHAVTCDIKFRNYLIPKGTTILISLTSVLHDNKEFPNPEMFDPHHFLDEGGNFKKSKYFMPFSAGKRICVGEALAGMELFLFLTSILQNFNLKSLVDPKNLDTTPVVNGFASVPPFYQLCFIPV
Cytochrome P450 2C19, sequence (P33261 whole entry): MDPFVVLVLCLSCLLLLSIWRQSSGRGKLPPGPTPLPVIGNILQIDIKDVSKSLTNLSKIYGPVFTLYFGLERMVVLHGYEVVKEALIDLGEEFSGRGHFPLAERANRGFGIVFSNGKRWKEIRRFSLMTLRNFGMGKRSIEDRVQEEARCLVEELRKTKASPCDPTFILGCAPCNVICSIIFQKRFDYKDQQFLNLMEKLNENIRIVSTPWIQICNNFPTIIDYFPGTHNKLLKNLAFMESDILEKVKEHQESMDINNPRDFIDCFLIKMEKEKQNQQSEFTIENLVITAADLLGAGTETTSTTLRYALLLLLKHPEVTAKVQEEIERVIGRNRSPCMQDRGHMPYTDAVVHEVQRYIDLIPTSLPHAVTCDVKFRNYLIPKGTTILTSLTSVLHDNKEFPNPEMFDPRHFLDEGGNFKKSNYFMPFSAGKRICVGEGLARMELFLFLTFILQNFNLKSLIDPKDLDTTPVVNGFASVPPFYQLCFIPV
Cytochrome P450 3A4, sequence (P08684 whole entry): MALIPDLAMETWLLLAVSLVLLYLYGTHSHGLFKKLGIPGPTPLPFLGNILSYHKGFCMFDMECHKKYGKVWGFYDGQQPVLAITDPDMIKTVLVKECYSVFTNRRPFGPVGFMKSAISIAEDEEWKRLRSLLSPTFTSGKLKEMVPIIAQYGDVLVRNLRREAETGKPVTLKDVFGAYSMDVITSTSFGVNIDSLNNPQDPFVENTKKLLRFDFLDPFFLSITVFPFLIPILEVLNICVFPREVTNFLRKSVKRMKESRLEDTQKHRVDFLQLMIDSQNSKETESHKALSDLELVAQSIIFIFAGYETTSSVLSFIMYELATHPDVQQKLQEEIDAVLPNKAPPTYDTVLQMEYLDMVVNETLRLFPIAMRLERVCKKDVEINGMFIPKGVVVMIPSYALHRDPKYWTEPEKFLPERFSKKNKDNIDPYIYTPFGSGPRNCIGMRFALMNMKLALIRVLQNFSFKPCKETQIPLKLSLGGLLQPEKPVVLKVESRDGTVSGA
Cytochrome P450 2D6, sequence (P10635 whole entry): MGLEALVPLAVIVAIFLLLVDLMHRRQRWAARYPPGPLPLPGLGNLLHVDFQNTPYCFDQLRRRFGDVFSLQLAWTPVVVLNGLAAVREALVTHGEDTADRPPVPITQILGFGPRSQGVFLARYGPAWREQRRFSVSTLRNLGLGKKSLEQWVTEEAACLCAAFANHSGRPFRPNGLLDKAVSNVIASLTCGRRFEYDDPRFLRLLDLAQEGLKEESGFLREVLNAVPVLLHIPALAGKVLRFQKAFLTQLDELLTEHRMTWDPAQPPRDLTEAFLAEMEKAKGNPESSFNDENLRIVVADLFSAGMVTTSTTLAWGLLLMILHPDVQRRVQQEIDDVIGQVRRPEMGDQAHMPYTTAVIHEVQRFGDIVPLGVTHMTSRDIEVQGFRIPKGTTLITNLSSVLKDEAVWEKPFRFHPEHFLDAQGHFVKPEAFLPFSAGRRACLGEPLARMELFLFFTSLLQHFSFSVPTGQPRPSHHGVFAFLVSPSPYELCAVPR

CN1CC[C@@H](NC(=O)Nc2ccc(C#N)cc2)C[C@@H]1c1nc2ccccc2[nH]1 [GLASDEGIB]
logD [1]: 2.48 | Vd [2]: 4.3 L/kg | fraction unbound [3]: 0.61 | Vd [4]: 4.8 L/kg | Papp B→A [5]: 15.6 ×10⁻⁶ cm/s | fraction unbound [6]: 0.54 | CLint scaled [7]: < 14 mL/min/kg | Papp A→B [8]: 5.98 ×10⁻⁶ cm/s | clearance [9]: 31 mL/min/kg | IC50 (Cytochrome P450 2D6): > 30000 nM | fraction unbound [10]: 0.57 | fraction unbound [11]: 0.141 | IC50 (Protein smoothened): 5 nM | bioavailability [12]: 33% | Activity (Salmonella typhimurium): Non-toxic | IC50 (Cytochrome P450 2C8): > 30000 nM | IC50 (Cytochrome P450 2C19): > 30000 nM | half-life [13]: 1.4 h | IC50 (Cytochrome P450 2C9): > 30000 nM | pKa [14]: 6 | IC50 (Cytochrome P450 3A4): > 30000 nM | IC50 (Cytochrome P450 1A2): > 30000 nM | fraction unbound [15]: 0.091 | half-life [16]: 2.9 h | fraction unbound [17]: 0.109 | bioavailability [18]: 68% | CLint scaled [19]: 67 mL/min/kg | Activity [20]: Non-toxic | CLint scaled [21]: 6.3 mL/min/kg | clearance [22]: 3.9 mL/min/kg

CN1CC[C@@H](NC(=O)Nc2ccc(C#N)cc2)C[C@@H]1c1nc2ccccc2[nH]1.Cl.O
solubility [23]: 20 µg/mL | solubility [24]: 1150 µg/mL | solubility [25]: > 69000 µg/mL

CN1CC[C@@H](NC(=O)Nc2ccccc2)C[C@@H]1c1nc2ccccc2[nH]1
IC50 (Protein smoothened): 103 nM | Ratio IC50 [26]: > 50

COc1ccc(NC(=O)N[C@@H]2CCN(C)[C@@H](c3nc4ccccc4[nH]3)C2)cc1
IC50 (Protein smoothened): 35 nM | Ratio IC50 [26]: > 50

CN1CC[C@@H](NC(=O)Nc2cccc(C#N)c2)C[C@@H]1c1nc2ccccc2[nH]1
IC50 (Protein smoothened): 72 nM | Ratio IC50 [26]: > 50

O=C(Nc1cccc(-c2nc3ccccc3[nH]2)c1)c1ccc2c(c1)OCCO2
solubility [23]: 0.1 µg/mL (≈ 0.269 µM) | fraction unbound [11]: < 0.01 | IC50 (Protein smoothened): 5 nM | clearance [27]: 25 mL/min/kg | fraction unbound [15]: < 0.01 | fraction unbound [17]: < 0.01 | CL free [28]: 0.314 mL/min/kg

CN1CC[C@@H](NC(=O)Nc2ccc(C(F)(F)F)cc2)C[C@@H]1c1nc2ccccc2[nH]1
IC50 (Protein smoothened): 5 nM | Ratio IC50 [26]: > 50

CN1CC[C@@H](NC(=O)c2ccc3c(c2)OCCO3)C[C@@H]1c1nc2ccccc2[nH]1
bioavailability [29]: 33% | IC50 (Protein smoothened): 43 nM | clearance [30]: 18 mL/min/kg | clearance [27]: > 70 mL/min/kg | Ratio IC50 [26]: 9 | Fa [31]: > 50% | dose excreted [32]: < 5% | dose excreted [33]: < 5%

CN1CC[C@@H](NC(=O)Nc2ccc(Cl)cc2)C[C@@H]1c1nc2ccccc2[nH]1
IC50 (Protein smoothened): 20 nM | Ratio IC50 [26]: > 50

CN1CC[C@@H](NC(=O)Nc2cccnc2)C[C@@H]1c1nc2ccccc2[nH]1
IC50 (Protein smoothened): 191 nM | Ratio IC50 [26]: > 50

O=C(N[C@@H]1CCC[C@H](c2nc3ccccc3[nH]2)C1)c1ccc2c(c1)OCCO2
solubility [23]: 37 µg/mL (≈ 98 µM) | Papp B→A [5]: 65 ×10⁻⁶ cm/s | Papp A→B [8]: 85 ×10⁻⁶ cm/s | IC50 (Protein smoothened): 88 nM | bioavailability [34]: 4% | clearance [27]: 33 mL/min/kg | Ratio IC50 [26]: 18

CN1CC[C@@H](NC(=O)Nc2ccc(C#N)cc2)C[C@@H]1c1nc2ccccc2[nH]1
Ratio IC50 [26]: > 50

CN1CC[C@@H](NC(=O)Nc2ccc3c(c2)OCCO3)C[C@@H]1c1nc2ccccc2[nH]1
IC50 (Protein smoothened): 45 nM | Ratio IC50 [26]: > 50
